PfGluPho inh – PfG6PD (Plasmodium falciparum) enzyme inhibition; PfGluPho enzyme, NADPH resazurin-diaphorase fluorescence; inhibition, % at 20 µM; 0.78% of 350,000 active; AID 504690;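 active = inhibition reaching at least a set limit at 20 µM in the primary screen, cut at about 59% in these data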;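 note: 0% = DMSO wells with substrate and 100% = DMSO wells lacking glucose-6-phosphate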
ABHD5 PLIN5 PPI – inhibitors of human ABHD5-perilipin-5 interaction. Q00G26+Q8WTS1. AID 602281. inhibition, % at 4 µM. 0.78% of 360,000 active. Split G. princeps luciferase complementation, luminescence, 4 h;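 active = inhibition above the mean inhibition across every tested compound plus 3 SD, cut at about 22% in these data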;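 note: 0% = DMSO only wells and the 100% control is not disclosed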
MC4R barr agon – human MC4R agonism via beta-arrestin | P32245 | U2OS MC4R beta-arrestin complementation, luminescence; percent of melanotan II response, DMSO zero | activation, % at 8.9 µM | 0.98% of 360,000 active | AID 540308;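 active = activation above a per-plate cutoff, the mean activation of sample wells on that plate plus 3 SD, cut at about 8% in these data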
Target sequence (P32245 whole entry, looked up): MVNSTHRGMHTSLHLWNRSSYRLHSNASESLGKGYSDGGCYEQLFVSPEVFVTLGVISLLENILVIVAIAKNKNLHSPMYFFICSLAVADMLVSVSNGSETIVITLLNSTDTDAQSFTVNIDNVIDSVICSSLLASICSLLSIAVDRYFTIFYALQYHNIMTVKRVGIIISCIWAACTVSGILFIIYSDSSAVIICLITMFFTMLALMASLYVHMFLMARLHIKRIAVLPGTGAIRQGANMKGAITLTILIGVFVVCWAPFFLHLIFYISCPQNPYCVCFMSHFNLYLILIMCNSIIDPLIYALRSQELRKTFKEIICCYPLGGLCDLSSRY
B2AR ag – activates human beta-2 adrenergic receptor causing internalization; response, % (concentration not given with the values); P07550; Am2.2-beta2AR cells, FAP receptor internalization, flow cytometry; 0.43% of 340,000 active;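 active = response above a set limit, near 3 SD of response in nonfluorescent compounds, cut at about 42% in these data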
MC4R antagonist – blocks human MC4R cAMP signaling; P32245; MC4R-expressing cells, MTII-stimulated cAMP, LANCE TR-FRET; inhibition, % at 6.5 µM; 0.48% of 360,000 active;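 active = inhibition above its plate's cutoff, the mean of tested wells on that plate plus 3 SD, cut at about 29% in these data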;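 note: 0% = Melanotan II alone and 100% = Melanotan II plus saturating MCL0020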
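material = U2OS cells stably expressing human melanocortin 4 receptor (MC4R) | also added = Melanotan II challenge | dosing = single nominal compound dose of 6.5 µM | detection = TR-FRET with Eu-cAMP and labeled anti-cAMP, 671 nm | replication = singlicate | timing = compound 30 min, challenge 1 h, detection 1 h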
B2AR ag CP1 – human beta-2 adrenergic receptor agonism, cherry pick. Am2.2-beta2AR cells, FAP surface receptor, flow cytometry; stronger effect = lower value. percent response (surface receptor), % at 10 µM. 25% of 1,100 active. shares compounds with B2AR ag;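 active = surface receptor percent response at or below 58%, roughly 3 SD from nonfluorescent compounds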
B2AR FAP counter – fluorescence artifact in beta-2AR agonist FAP counterscreen | shares compounds with B2AR ag | AID 588765 | 1,100 tested, under 10 active | calls only at 10 µM | Am2.2 cells, FAP fluorogen flow cytometry; stronger effect = lower value;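 active = percent response below a set limit in fluorescence channel 1 and below 50% in channel 8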
Active calls of the source: *; ! = not confirmed by another sample. Rows were chosen to be rich in hits. Some 3% of all compounds tested hit in one or more screens of this group.

COc1ccccc1-c1ccc(/C=C2/C=C(C)OC2=O)o1 was read as PfGluPho inh -11.6, ABHD5 PLIN5 PPI 22.6*, MC4R barr agon 2.0, B2AR ag 14.2 and MC4R antagonist 22.7.
`COC(=O)CCC(=O)OC1(C)C(=O)C=C2C=C(C3CC3)N(CCCCO)C=C2C1=O` (centres undefined) gave PfGluPho inh 51.9, ABHD5 PLIN5 PPI -26.0, MC4R barr agon -1.1, B2AR ag 3.3 and MC4R antagonist -4.1.
For CC[n+]1c(/C=C2/C=C(C)CC(C)(C)C2)sc2ccc(OC)cc21 the results were PfGluPho inh 45.4, ABHD5 PLIN5 PPI 6.0, MC4R barr agon 0.2, B2AR ag 4.7 and MC4R antagonist 23.9.
Screening CCOC(=O)c1ccc(NC(=O)Cc2coc3cc4c(cc23)CCC4)cc1 returned PfGluPho inh 4.7, ABHD5 PLIN5 PPI -10.8, MC4R barr agon 3.5, B2AR ag 68.7*, MC4R antagonist 1.9, B2AR ag CP1 45.1* and B2AR FAP counter inactive.
Screening CC(=O)Nc1cc(-c2cccc(C(=O)NCCO)c2)cn2c(-c3cccc(C(F)(F)F)c3)cnc12 returned ABHD5 PLIN5 PPI 3.2, MC4R barr agon 6.9 and MC4R antagonist 4.5.
O=C(/C=C/c1cccc([N+](=O)[O-])c1)Nc1cccc(NC(=O)c2ccco2)c1 was read as PfGluPho inh 24.6, ABHD5 PLIN5 PPI 12.4, MC4R barr agon 3.4, B2AR ag 11.4 and MC4R antagonist 2.5.
`Cc1ccccc1CS(=O)(=O)CCC(=O)NCCCN1CCN(c2ccccc2F)CC1` gave PfGluPho inh -13.6, ABHD5 PLIN5 PPI 2.1, MC4R barr agon 0.3, B2AR ag -4.0 and MC4R antagonist -3.1.
CCCC[n+]1c(C)sc2cc(OC)ccc21 was read as PfGluPho inh 24.8, ABHD5 PLIN5 PPI 0.7, MC4R barr agon -2.8, B2AR ag 2.0 and MC4R antagonist -0.6.
For CCOC(=O)CSC1=C(C#N)C(c2ccc(Cl)cc2)CC(=O)N1 (centres undefined) the results were PfGluPho inh 1.3, ABHD5 PLIN5 PPI -7.7, MC4R barr agon -1.3, B2AR ag 16.1 and MC4R antagonist 7.4.
Screening CC1=CN2C(=N)/C(=C/c3ccco3)C(=O)N=C2S1 returned PfGluPho inh 8.0, ABHD5 PLIN5 PPI 3.7, MC4R barr agon -3.3, B2AR ag -13.0 and MC4R antagonist 8.6.
For CCc1ccc(OCC(=O)NCCOc2ccccc2)cc1 the results were PfGluPho inh 2.2, ABHD5 PLIN5 PPI -1.2, MC4R barr agon 1.1, B2AR ag 7.3 and MC4R antagonist -0.3.
CC(CNC(=O)[C@@H](Cc1ccccc1)NC(=O)CC[C@H]1O[C@@H](n2ccc(=O)[nH]c2=O)[C@H](O)[C@@H]1O)c1ccccc1 (some centres undefined) was read as ABHD5 PLIN5 PPI -0.8.
CC1CCN(C(=O)COC(=O)c2ccccc2C(=O)c2ccccc2)CC1 was read as PfGluPho inh 19.2, ABHD5 PLIN5 PPI 5.9, MC4R barr agon -0.5, B2AR ag -2.4, MC4R antagonist -3.8, B2AR ag CP1 113.0 and B2AR FAP counter inactive.
For C[C@H](O)CNC(=O)c1[nH]cnc1C(=O)N[C@@H](C)c1ccccc1 the results were PfGluPho inh -12.5, ABHD5 PLIN5 PPI -0.1, MC4R barr agon -1.1 and MC4R antagonist 16.2.
`CCN(CC)S(=O)(=O)c1cccc(-n2c(O)c(C=Nc3ccccc3C(=O)O)c3ccccc3c2=O)c1` gave PfGluPho inh -27.2, ABHD5 PLIN5 PPI -3.3, MC4R barr agon 0.5, B2AR ag 47.2*, MC4R antagonist 12.5, B2AR ag CP1 99.2 and B2AR FAP counter inactive.
Screening Cc1nn(-c2ccccc2)c(C)c1/C=N/NC(=O)c1cc(-c2ccccc2)n[nH]1 returned PfGluPho inh 11.9, ABHD5 PLIN5 PPI -3.3, MC4R barr agon -4.2, B2AR ag 68.2* and MC4R antagonist -25.0.
CCN(CC)C(=O)N1CCN(C(=O)N(CC)CC)CC1 was read as PfGluPho inh 3.6, ABHD5 PLIN5 PPI -2.0, MC4R barr agon -0.3, B2AR ag -5.5 and MC4R antagonist -0.9.
Screening Cc1ccc(C(C[N+](=O)[O-])Sc2ccc(N)cc2)cc1 (centres undefined) returned PfGluPho inh 54.8, ABHD5 PLIN5 PPI 5.5, MC4R barr agon 1.3, B2AR ag 70.4*, MC4R antagonist -14.7, B2AR ag CP1 102.1 and B2AR FAP counter inactive.
Fc1ccc([C@@H]2CCNC[C@H]2COc2ccc3c(c2)OCO3)cc1 was read as PfGluPho inh 18.0, ABHD5 PLIN5 PPI 4.2, MC4R barr agon 3.0, B2AR ag 44.5*!, MC4R antagonist -4.7, B2AR ag CP1 93.8 and B2AR FAP counter inactive.
`O=C(c1cc2c(ccc3ccccc32)o1)N1CCN(c2ncc(C(F)(F)F)cc2Cl)CC1` gave PfGluPho inh 1.1, ABHD5 PLIN5 PPI 1.5, MC4R barr agon -0.6, B2AR ag 97.9*, MC4R antagonist 3.2, B2AR ag CP1 13.4* and B2AR FAP counter inactive.
COc1ccc(-c2nnc(COc3ccc(Br)cc3C)o2)cc1 was read as PfGluPho inh 12.5, ABHD5 PLIN5 PPI 0.7, MC4R barr agon -0.5, B2AR ag -3.6, MC4R antagonist 3.2, B2AR ag CP1 107.3 and B2AR FAP counter inactive.
CC1=NNC(=O)/C1=C\c1cn(-c2ccccc2)nc1-c1ccc(F)cc1 was read as PfGluPho inh 5.4, ABHD5 PLIN5 PPI 5.6, MC4R barr agon 3.2, B2AR ag 107.7* and MC4R antagonist 30.5*.
`COc1cccc(-c2nc(SCC(=O)Nc3nc(-c4ccccc4)c(C)s3)[nH]c(=O)c2C#N)c1` gave PfGluPho inh -56.4, ABHD5 PLIN5 PPI -8.0, MC4R barr agon -0.9, B2AR ag 3.8 and MC4R antagonist 9.0.
Screening CCC(=O)NCc1csc(-c2cccs2)n1 returned PfGluPho inh -12.2, ABHD5 PLIN5 PPI 0.2, MC4R barr agon -0.9, B2AR ag 2.8 and MC4R antagonist 1.1.
Cc1cccc(C(=O)Nc2ccc(C(=O)/C=C/c3ccncc3)cc2)c1 was read as PfGluPho inh 23.9, ABHD5 PLIN5 PPI 91.3*, MC4R barr agon -3.0, B2AR ag 60.4* and MC4R antagonist 6.7.
For COc1ccc(C(c2c(O)ccc3ccccc23)N2CCOCC2)c(OC)c1 (centres undefined) the results were PfGluPho inh 6.6, ABHD5 PLIN5 PPI 96.4*, MC4R barr agon -4.1, B2AR ag 17.9 and MC4R antagonist 5.2.
Fc1ccc(Sc2nc(-c3ccccc3)nnc2C(F)(F)F)cc1 was read as PfGluPho inh -1.1, ABHD5 PLIN5 PPI 5.9, MC4R barr agon -3.3, B2AR ag 43.6*, MC4R antagonist 3.4, B2AR ag CP1 20.8* and B2AR FAP counter inactive.
For C=CC(=O)Nc1cccc(CN2C(=O)N(c3cc(OC)cc(OC)c3)Cc3cnc(NCCCCN(CC)CC)nc32)c1 the results were PfGluPho inh 25.6 and B2AR ag 12.9.
For COc1ccc(N(C(=O)c2snc(C(N)=O)c2N)C(C(=O)NC2CCCC2)c2ccco2)c(OC)c1 (centres undefined) the results were PfGluPho inh -7.3, ABHD5 PLIN5 PPI 3.6, MC4R barr agon -0.3, B2AR ag 70.0*, MC4R antagonist -1.8, B2AR ag CP1 115.7 and B2AR FAP counter inactive.

Compound activity deposited in PubChem by several laboratories.
